# Screening data as filed in PubChem BioAssay.
# KCNQ1 block = human KCNQ1 channel inhibition | P51787 | CHO-K1 KCNQ1, FluxOR thallium flux fluorescence; hits give high values | B-score at 10 µM | hit rate 1.3% among 310,000 | AID 2642;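 active = compounds whose thallium flux B-score, printed positive for inhibition, exceeds three library SD while starting fluorescence stays within three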;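 note: channel opened by potassium depolarization with thallium stimulus after 20 min compound exposure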
# KCNK3 inh = human KCNK3 channel inhibition, primary screen | O14649 | CHO-KCNK3 thallium flux, FluxOR fluorescence; hits give low values | B-score at 10 µM | hit rate 0.84% among 340,000;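 active = B-score under library mean minus 4 SD, starting fluorescence ratio at most library mean plus 5 SD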;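 note: more negative B-score means stronger inhibition of thallium flux through KCNK3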
# KCNQ1 act = potentiates or activates the human KCNQ1 potassium channel. P51787. CHO-K1 KCNQ1, thallium flux FluxOR fluorescence; hits give high values. B-score at 10 µM. hit rate 0.35% among 310,000. AID 2648;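 active = fluorescence ratio B-score, a plate-corrected score, at least three library SD, with initial intensity B-score within 5 SD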
#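 Assay system: CHO-K1 cells stably expressing KCNQ1. Medium: assay buffer for compound exposure, DMSO matched across wells. Timing: 37 °C overnight plating, 90-min dark dye load, 20-min compound pretreatment. Signal: kinetic FluxOR fluorescence, 10 s baseline plus 110 s post-stimulus.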
# Cl transport mod = modulators of human KCC2 chloride dependent transport | Q9H2X9 | KCC2 cells, thallium flux FluoZin-2 fluorescence | B-score of Tl+ flux slope (higher = more flux/activation; lower = inhibition) at 10 µM | hit rate 2.2% among 190,000;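 active = thallium flux slope and its plate-corrected score both differing from the plate sample mean at a set confidence after two filtering rounds, in either direction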;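 note: slope of fluorescence scaled to starting intensity during 10 to 20 s after thallium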
# Target sequence (Q9H2X9 whole entry, looked up): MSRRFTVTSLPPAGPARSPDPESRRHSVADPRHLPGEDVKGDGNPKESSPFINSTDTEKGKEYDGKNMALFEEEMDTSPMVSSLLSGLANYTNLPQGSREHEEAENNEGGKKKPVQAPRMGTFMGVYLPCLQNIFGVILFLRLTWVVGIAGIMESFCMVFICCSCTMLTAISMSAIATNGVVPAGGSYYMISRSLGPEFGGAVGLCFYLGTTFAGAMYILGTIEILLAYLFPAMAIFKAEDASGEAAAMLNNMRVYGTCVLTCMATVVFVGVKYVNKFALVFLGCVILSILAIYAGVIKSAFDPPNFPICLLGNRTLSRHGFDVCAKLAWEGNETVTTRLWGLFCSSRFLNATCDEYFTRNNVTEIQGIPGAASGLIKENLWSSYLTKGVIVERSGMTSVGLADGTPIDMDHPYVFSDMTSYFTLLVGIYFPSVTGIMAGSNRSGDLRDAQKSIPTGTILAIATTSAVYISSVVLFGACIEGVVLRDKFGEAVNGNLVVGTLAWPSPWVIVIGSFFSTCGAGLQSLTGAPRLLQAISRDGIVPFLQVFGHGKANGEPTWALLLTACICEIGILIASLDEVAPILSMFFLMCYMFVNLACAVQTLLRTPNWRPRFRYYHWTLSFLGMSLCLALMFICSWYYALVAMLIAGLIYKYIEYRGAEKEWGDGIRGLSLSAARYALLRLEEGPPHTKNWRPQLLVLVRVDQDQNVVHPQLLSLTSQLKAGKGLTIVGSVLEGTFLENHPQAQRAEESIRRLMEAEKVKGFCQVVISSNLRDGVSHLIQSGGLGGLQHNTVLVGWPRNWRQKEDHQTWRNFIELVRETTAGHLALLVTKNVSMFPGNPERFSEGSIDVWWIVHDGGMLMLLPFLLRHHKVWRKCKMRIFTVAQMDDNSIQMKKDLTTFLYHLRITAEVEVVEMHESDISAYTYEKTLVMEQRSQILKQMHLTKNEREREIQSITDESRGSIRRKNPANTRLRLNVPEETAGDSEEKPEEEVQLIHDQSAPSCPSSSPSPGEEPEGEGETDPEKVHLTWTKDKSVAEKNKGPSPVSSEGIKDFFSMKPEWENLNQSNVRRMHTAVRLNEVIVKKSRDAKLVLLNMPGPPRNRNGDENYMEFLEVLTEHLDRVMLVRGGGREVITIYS
# hERG rescue = hERG (human) protection from proarrhythmic block. activation (rescue from dofetilide block), less the hit threshold, % at 10 µM. hit rate 0.51% among 310,000. CHO-hERG, FluxOR thallium flux, dofetilide IC70 present. Q12809. AID 1511;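 active = activation above the mean of controls blocked by dofetilide plus 5 SD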;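 note: thallium influx through hERG after potassium depolarization seen as dye fluorescence rise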
# KCNK9 inh = inhibitors of human KCNK9 two-pore domain potassium channel; HEK293 KCNK9, FluxOR thallium flux fluorescence; hits give low values; B-score at 10 µM; hit rate 1.2% among 310,000; AID 488922;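 active = ratio B-score over 3 SD below the library mean, with starting fluorescence within 5 SD of its mean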;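 note: negative B-score means less thallium flux so channel inhibition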
# The depositor's hits bear a star; i = inactive; . = not tested or not shown. This is a sample that favours compounds with a hit; in the whole collection about 4.1% have one here.
SMILES,KCNQ1 block,KCNK3 inh,KCNQ1 act,Cl transport mod,hERG rescue,KCNK9 inh
COc1ccc(OC)c(C(c2nnnn2CCC(C)C)N2CCN(C(=O)c3ccco3)CC2)c1 (centres undefined),i,i,i,.,-10.1,-6.73*
O=C(Nc1ccc(S(=O)(=O)N2CCOCC2)cc1)c1ccccc1Br,i,i,i,.,-1.5,i
Cc1onc(-c2ccccc2)c1C(=O)NC(=S)Nc1sc2c(c1C#N)CCCC2,i,i,8*,23.2*,15.7*,i
CCCOc1ccc(C(=O)NNC(=S)NC(=O)c2cc(-c3ccccc3)nc3ccccc23)cc1,i,i,19*,1.54,-1.9,i
O=C(NN1CCOCC1)c1cc(-c2ccc(Cl)c(Cl)c2)nc2ccccc12,i,i,i,-0.322,-11.3,i
CC(C)(C)c1ccc(C(=O)O)c(C(=O)c2ccc(C(=O)O)cc2)c1,i,i,i,0.995,-10.7,i
O=[N+]([O-])c1cc(C(F)(F)F)ccc1NCCNC(=S)Nc1ccc(Cl)cc1,6*,i,i,.,-4.5,i
COc1cc2c(cc1OC)CN(c1nc(-c3cccnc3)nc3ccccc13)CC2,i,i,i,-1.8,-31.3,-7.51*
CC(Oc1ccc(Cl)cc1Cl)C(=O)NC(=S)N1CCc2ccccc21 (centres undefined),i,i,9*,43.6*,27.6*,i
O=C(CCCC(=O)c1ccccc1)Nc1ccc(O)cc1,i,i,i,.,-5.3,i
CC1CCCCC1NC(=O)COC(=O)c1c2c(nc3ccccc13)/C(=C\c1ccco1)CC2 (centres undefined),.,-11.2*,.,.,.,.
CCCCN1C(=O)C2ON(c3ccccc3C)C(c3ccco3)C2C1=O (centres undefined),i,-9.03*,i,0.365,-16.3,i
Cc1ccccc1Nc1nc(-c2sc(NC(=O)c3ccc([N+](=O)[O-])cc3)nc2C)cs1,7*,.,i,-0.539,-11.9,i
Cc1cc(-c2nnc(SCC(=O)NC3CC3)n2C(C)C)cs1,i,i,i,.,-7.4,i
COC(=O)c1ccc(Nc2cc(C)nc(-c3ccccc3O)n2)cc1,i,i,i,6.21*,-5.7,i
Cc1ccc(NC(=O)C2COc3ccccc3O2)cc1S(=O)(=O)N1CCCCC1 (centres undefined),.,i,.,.,.,.
Cc1cc(C)c(S(=O)(=O)NC2CC(C)(C)NC(C)(C)C2)cc1Br,i,i,i,.,-0.2,i
O=C(COc1ccc(Br)cc1Cl)NC(=S)N1CCc2ccccc21,i,i,i,23.3*,-2.0,i
N#C/C(=C\c1ccc(O)c(O)c1)C(=O)NCCc1ccccc1,.,i,.,.,.,.
CCCCCN(C(=O)CCC(=O)OCc1cc(C)ccc1C)c1c(N)n(CCCC)c(=O)[nH]c1=O,i,i,i,.,-5.7,i
C[C@@H](C(=O)CC(=O)OC(C)(C)C)[C@@H](O)c1c(F)cccc1Cl,i,i,i,.,-6.8,-8.01*
C(=N\Nc1nc(N2CCCCCC2)nc(N2CCCCCC2)n1)/c1ccccc1,i,i,i,0.46,-2.3,i
C=C(C(=O)c1ccccc1)C(NC(C)(C)C)c1ccccc1 (centres undefined),.,i,.,.,.,.
FC(F)(F)c1cnc(NNC(=S)Nc2ccccc2Cl)c(Cl)c1,i,i,i,28.9*,-9.8,i
COc1ccc(Cl)cc1NC(=S)NCCC(c1ccccc1)c1ccccc1,i,i,i,-0.379,-11.2,-8.07*
SMILES,KCNQ1 block,KCNK3 inh,KCNQ1 act,Cl transport mod,hERG rescue,KCNK9 inh
Cc1ccc(S(=O)(=O)n2nccc2-c2c(-c3ccccc3)noc2C)cc1,i,i,i,-1.79,-5.4,-7.25*
NS(=O)(=O)c1cc(C(=O)Nc2ccc3c(c2)CCC3)ccc1Cl,i,i,i,.,-14.0,i
N#Cc1nc(COc2ccc(Cl)cc2Cl)oc1N1CCN(c2ccccc2)CC1,i,i,i,.,-17.4,-6.61*
CN(Cc1ccccc1)C(=O)c1ccc(NC(=O)Cc2cccc(NC(=O)C3CCCN(C(=O)C4CCCCC4)C3)c2)cc1 (centres undefined),.,i,.,.,.,.
CCCN(CCC)C1=N/C(=C\c2ccco2)C(=O)N1c1ccccc1,i,i,i,-0.288,-5.2,-7.7*
O=[N+]([O-])c1ccc(C2CC(c3ccccc3)=Nc3ccccc3S2)cc1 (centres undefined),i,i,i,0.477,-9.1,-7.93*
CN(C)/C=N/c1sc2c(c1C#N)CCCCC2,i,i,i,0.901,-5.3,i
Cc1cccc(NCCC(=O)c2ccc([N+](=O)[O-])cc2)c1C,i,i,i,-0.271,4.7*,i
c1cncc(-c2nn[nH]n2)c1,i,i,i,-0.332,7.5*,i
Cc1c(N/N=C(\C#N)C(=O)c2ccc(Cl)cc2)c(=O)n(-c2ccccc2)n1C,i,i,i,0.292,-11.4,i
Cc1ccc(NC(=S)NCc2ccc(Cl)cc2)c(OC(F)F)c1,i,i,i,.,-4.3,i
C=CCc1cccc(C2Nc3ccccc3C(=O)N2O)c1O (centres undefined),i,i,i,13.3*,1.2,i
Cc1nc(SCC(=O)c2cccs2)c2oc3ccccc3c2n1,10*,i,i,-0.277,-15.9,i
O=C(NC(=S)Nc1ccccc1N1CCCC1)c1ccc([N+](=O)[O-])cc1,i,i,8*,41.6*,8.1*,i
COc1ccc(C(=O)Nc2ncc(C)s2)cc1S(=O)(=O)N1CCOCC1,.,i,.,.,.,.
Cc1cc(N2CCOCC2)ccc1/C=C\[N+](=O)[O-],6*,i,i,-0.0332,-18.1,i
COc1ccccc1OCc1ccc(C(=O)n2nc(C)c(Cl)c2C)o1,i,i,i,-0.805,-9.4,-7.85*
O=C(CSc1nc2ccccc2nc1N1CCCCC1)N1CCN(c2ccccc2)CC1,6*,i,i,.,-15.0,i
CCCCNC(=O)CSc1nnc(-c2cccc(S(=O)(=O)N3CCOCC3)c2)o1,.,i,.,.,.,.
O=C(/C=C/c1ccc(Br)cc1)N1CCN(c2cccc(C(F)(F)F)c2)CC1,7*,i,i,0.249,-13.3,i
O=C(COC(=O)C1CC1)NCCc1ccccc1,.,i,.,.,.,.
COc1ccc(CN(C)C(=S)Nc2ccc(OC(F)F)cc2)cc1,i,i,i,0.0456,-21.0,i
Cc1ccc(NC(=O)COC(=O)C2CCC2)cc1S(=O)(=O)N1CCOCC1,.,i,.,.,.,.
